Measurements from ChEMBL document CHEMBL1275331, “Discovery of a novel 5-HT(3) antagonist/5-HT(1A) agonist 3-amino-5,6,7,8-tetrahydro-2-{4-[4-(quinolin-2-yl)piperazin-1-yl]butyl}quinazolin-4(3H)-one (TZB-30878) as an orally bioavailable agent for irritable bowel syndrome” (J Med Chem, 2010).
The source made the active and inactive calls. No cut-off for these calls is given here.

Key:
Rattus norvegicus [1] = assay: Reduction in wrap restraint stress-induced defecation in rat diarrhea-predominant irritable bowel syndrome model at 1 to 10 mg/kg, po administered 1 hr prior to induction of stress; type: functional, organism-based
Procedure, shortened: (§1)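 Lightly anesthetized rats had upper bodies wrapped with adhesive tape, then returned to observation cages; feces counted 1 h after wrapping. Compound or vehicle given orally 1 h before restraint; unwrapped animals as normal group. n = 8 per group, mean (SD); Wilcoxon and nonparametric Dunnett's tests.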

[2] = Drug level in Sprague-Dawley rat brain at 3 mg/kg, po after 2 hrs by HPLC analysis; type: ADME, organism-based; parameters: dose 3 mg/kg, route oral; conditions: read-out: Drug uptake
Procedure, shortened: (§2)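 Total compound concentration was measured in brain and blood at 2, 4 and 8 h after a single oral 3 mg/kg dose. Brain/blood ratio was also derived. Values are mean ± SD of three rats.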

Rattus norvegicus [3] = assay: Induction of 5HT1A receptor-mediated behavioral activity in rat assessed as appearance of flat body posture at 10 mg/kg, iv after 30 mins; type: functional, organism-based; parameters: dose 10 mg/kg
Procedure, shortened: (§3)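 Rats were conditioned to test procedures over 2 weeks and acclimated to the test cage for 1 h. Vehicle was saline containing diluted HCl. Lower lip retraction and flat body posture were scored on a 0–3 scale at 5, 10, 20 and 30 min after dosing.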

[4] = Drug level in Sprague-Dawley rat blood at 3 mg/kg, po after 2 hrs by HPLC analysis; type: ADME, organism-based; parameters: dose 3 mg/kg, route oral; conditions: whole blood, read-out: Drug uptake; procedure, shortened: as §2
[5] = Ratio of drug level in brain to blood in Sprague-Dawley rat at 3 mg/kg, po after 2 hrs; type: ADME, organism-based; parameters: dose 3 mg/kg, route oral
Procedure, shortened: (§4)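 Rats dosed 3 mg/kg orally; total compound levels measured in brain and blood at 2, 4 and 8 h, brain/blood ratio derived. Mean ± SD of three rats.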

[6] = target: T1, 5-hydroxytryptamine receptor 3A (Homo sapiens, UniProt P46098); assay: Displacement of [3H]BRL-43694 from human 5HT3 receptor expressed in HEK293 cells by liquid scintillation counting; type: cell-based
T1 sequence (P46098 whole entry): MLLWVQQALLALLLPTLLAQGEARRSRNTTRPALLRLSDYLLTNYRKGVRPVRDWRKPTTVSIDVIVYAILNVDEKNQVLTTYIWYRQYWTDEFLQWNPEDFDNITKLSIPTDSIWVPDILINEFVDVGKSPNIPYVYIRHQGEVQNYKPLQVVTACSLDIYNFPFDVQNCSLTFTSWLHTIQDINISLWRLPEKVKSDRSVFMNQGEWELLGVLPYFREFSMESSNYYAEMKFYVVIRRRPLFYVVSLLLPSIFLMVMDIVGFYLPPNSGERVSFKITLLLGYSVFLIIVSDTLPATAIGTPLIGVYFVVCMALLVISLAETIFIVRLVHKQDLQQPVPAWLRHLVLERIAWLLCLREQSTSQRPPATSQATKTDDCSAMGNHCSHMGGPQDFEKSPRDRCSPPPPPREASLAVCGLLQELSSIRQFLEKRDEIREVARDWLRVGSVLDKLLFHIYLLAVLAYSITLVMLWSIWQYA
Procedure, shortened: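 HEK-293 membranes expressing human 5-HT3 were incubated with 0.5 nmol/L [3H]BRL-43694 (final) for 60 min at 25 °C. Buffer: 50 mM Tris-HCl, 5 mM MgCl2, 1 mM EDTA, pH 7.5. Compound came from 270 μmol/L DMSO stock, diluted in buffer. Filtration was through GF/B presoaked in 0.5% polyethyleneimine, with two cold Tris washes. Run in duplicate or triplicate; percent inhibition calculated.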

[7] = target: T2, 5-hydroxytryptamine receptor 1A (Homo sapiens) (UniProt P08908); assay: Agonist activity at human cloned 5HT1A receptor expressed in CHO cells assessed as stimulation of [35S]GTPgammaS binding at 900 uL after 30 mins by liquid scintillation counting; type: functional, cell-based
T2 sequence (whole entry): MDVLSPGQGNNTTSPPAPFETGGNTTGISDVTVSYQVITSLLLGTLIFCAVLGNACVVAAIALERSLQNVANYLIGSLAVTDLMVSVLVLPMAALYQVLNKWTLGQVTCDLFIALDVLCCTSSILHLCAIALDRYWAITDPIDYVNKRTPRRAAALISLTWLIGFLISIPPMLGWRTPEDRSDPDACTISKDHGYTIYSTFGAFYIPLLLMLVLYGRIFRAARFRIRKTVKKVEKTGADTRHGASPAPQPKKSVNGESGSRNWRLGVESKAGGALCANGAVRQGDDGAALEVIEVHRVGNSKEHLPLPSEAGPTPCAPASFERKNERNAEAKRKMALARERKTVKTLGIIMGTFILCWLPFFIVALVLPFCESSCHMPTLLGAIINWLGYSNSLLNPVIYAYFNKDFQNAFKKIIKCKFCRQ
Procedure, shortened: (§5)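 Membranes from CHO cells expressing human 5-HT1A were diluted in 20 mM HEPES/3 mM MgCl2/120 mM NaCl, pH 7.4. They were preincubated with 20 μM GDP and test drug for 20 min at 30 °C, then held on ice for 15 min. [35S]GTPγS (100 pM) was added for 30 min at 30 °C. Samples were filtered, washed with cold HEPES/MgCl2 buffer, and bound radioactivity counted; EC50 and Emax reported.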

[8] = Drug level in Sprague-Dawley rat brain at 3 mg/kg, po after 4 hrs by HPLC analysis; type: ADME, organism-based; parameters: dose 3 mg/kg, route oral; conditions: read-out: Drug uptake; procedure, shortened: as §2
[9] = Ratio of drug level in brain to blood in Sprague-Dawley rat at 3 mg/kg, po after 4 hrs; type: ADME, organism-based; parameters: dose 3 mg/kg, route oral; procedure, shortened: as §4
[10] = target: T3, 5-hydroxytryptamine receptor 1A (Homo sapiens, UniProt P08908); assay: Displacement of [3H]8-OH-DPAT from human 5HT1A receptor expressed in CHO cells by liquid scintillation counting; type: cell-based
T3 sequence (P08908 whole entry): T2 sequence (whole entry)
Procedure, shortened: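 CHO-cell membranes with human 5-HT1A were incubated with 0.25 nmol/L [3H]8-OH-DPAT (final) for 60 min at 27 °C. Buffer: 50 mM Tris-HCl, 10 mM MgSO4, 0.5 mM EDTA, 0.1% ascorbic acid, pH 7.4. Compound came from 270 μmol/L DMSO stock, diluted in buffer. Filtration was through GF/C presoaked in 0.3% polyethyleneimine, with two cold Tris washes. Run in duplicate or triplicate; percent inhibition of binding calculated.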

[11] = Drug level in Sprague-Dawley rat blood at 3 mg/kg, po after 4 hrs by HPLC analysis; type: ADME, organism-based; parameters: dose 3 mg/kg, route oral; conditions: whole blood, read-out: Drug uptake; procedure, shortened: as §2
[12] = Ratio of drug level in brain to blood in Sprague-Dawley rat at 3 mg/kg, po after 8 hrs; type: ADME, organism-based; parameters: dose 3 mg/kg, route oral; procedure, shortened: as §4
[13] = target: T4, 5-hydroxytryptamine receptor 3A (Cavia porcellus) (UniProt O70212); assay: Inhibition of 5HT3 receptor-mediated contraction of guinea pig ileum at 1 umol/L after 20 mins relative to control; type: tissue-based
T4 sequence (whole entry): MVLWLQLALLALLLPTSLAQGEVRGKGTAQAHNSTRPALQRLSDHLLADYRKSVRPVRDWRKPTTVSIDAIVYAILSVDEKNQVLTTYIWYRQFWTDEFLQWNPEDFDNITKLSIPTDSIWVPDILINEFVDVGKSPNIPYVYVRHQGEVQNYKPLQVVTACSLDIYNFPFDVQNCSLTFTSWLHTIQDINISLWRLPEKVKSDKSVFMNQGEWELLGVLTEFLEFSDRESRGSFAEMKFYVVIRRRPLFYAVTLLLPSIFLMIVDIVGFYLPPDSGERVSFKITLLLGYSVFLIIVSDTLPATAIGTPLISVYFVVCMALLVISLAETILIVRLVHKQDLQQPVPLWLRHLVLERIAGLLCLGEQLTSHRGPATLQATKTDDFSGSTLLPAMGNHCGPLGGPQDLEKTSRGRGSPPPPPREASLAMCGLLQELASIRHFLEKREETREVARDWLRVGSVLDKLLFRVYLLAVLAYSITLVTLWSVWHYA
Procedure, shortened: (§6)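 Ileum strips in Tyrode solution at 37 °C, gassed 5% CO2/95% O2, isotonic contractions under 1 g load. After at least 3 stable contractions to 10 μM 2-methyl-5-HT, tissue exposed to compound or DMSO vehicle for 20 min, then 10 μM 2-methyl-5-HT re-added; contraction expressed as % inhibition of control.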

Rattus norvegicus [14] = assay: […] activity in rat assessed as inhibition of 5HT-induced bradycardia at 10 ug/kg, iv by von Benzold-Jarisch reflex assay; type: functional
[15] = target: T3, 5-hydroxytryptamine receptor 1A; assay: Agonist activity at human cloned 5HT1A receptor expressed in CHO cells assessed as stimulation of [35S]GTPgammaS binding after 30 mins by liquid scintillation counting; type: functional, cell-based; procedure, shortened: as §5
[16] = Drug level in Sprague-Dawley rat blood at 3 mg/kg, po after 8 hrs by HPLC analysis; type: ADME, organism-based; parameters: dose 3 mg/kg, route oral; conditions: whole blood, read-out: Drug uptake; procedure, shortened: as §2
Rattus norvegicus [17] = assay: Induction of 5HT1A receptor-mediated lower lip retraction behavior in rat at 10 mg/kg, iv after 30 mins; type: functional, organism-based; parameters: dose 10 mg/kg; procedure, shortened: as §3
[18] = Drug level in Sprague-Dawley rat brain at 3 mg/kg, po after 8 hrs by HPLC analysis; type: ADME, organism-based; parameters: dose 3 mg/kg, route oral; conditions: read-out: Drug uptake; procedure, shortened: as §2
Rattus norvegicus [19] = assay: Effect on 5HT1A receptor-mediated hypothermic effect in rat assessed as change in rectal temperature at 10 mg/kg, iv after 30 mins; type: functional, organism-based; parameters: dose 10 mg/kg
Procedure, shortened: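 Rats were conditioned over 2 weeks and acclimated to the cage for 1 h before dosing (vehicle: saline with diluted HCl). Rectal temperature was recorded with a thermistor probe inserted 3 cm, before and 30 min after administration. The change in temperature was reported.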

[20] = target: T4, 5-hydroxytryptamine receptor 3A (Cavia porcellus); assay: Inhibition of 5HT3 receptor-mediated contraction of guinea pig ileum at 0.1 umol/L after 20 mins relative to control; type: tissue-based; procedure, shortened: as §6
Rattus norvegicus [21] = assay: Reduction in wrap restraint stress-induced defecation in rat diarrhea-predominant irritable bowel syndrome model at 30 to 100 mg/kg, po administered 1 hr prior to induction of stress; type: functional, organism-based; procedure, shortened: as §1
[22] = target: 5-hydroxytryptamine receptor 2A (Rattus norvegicus) (UniProt P14842); assay: Inhibition of rat 5HT2 receptor AT 0.1 uM
5-hydroxytryptamine receptor 2A (Rattus norvegicus), sequence (P14842 whole entry): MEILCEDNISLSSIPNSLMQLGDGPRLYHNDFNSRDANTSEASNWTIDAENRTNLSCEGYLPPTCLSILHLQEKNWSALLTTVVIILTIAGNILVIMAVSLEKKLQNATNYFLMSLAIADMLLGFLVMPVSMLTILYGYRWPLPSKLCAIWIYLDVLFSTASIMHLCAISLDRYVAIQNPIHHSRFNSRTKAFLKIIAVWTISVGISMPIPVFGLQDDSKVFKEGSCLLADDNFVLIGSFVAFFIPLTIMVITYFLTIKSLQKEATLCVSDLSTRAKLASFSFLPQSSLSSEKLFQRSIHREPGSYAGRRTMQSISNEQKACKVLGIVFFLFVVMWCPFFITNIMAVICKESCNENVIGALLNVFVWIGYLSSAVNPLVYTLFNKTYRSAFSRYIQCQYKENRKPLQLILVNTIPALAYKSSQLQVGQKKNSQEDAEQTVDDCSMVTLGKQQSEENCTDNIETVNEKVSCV

[23] = target: Adrenergic receptor alpha-1 (Rattus norvegicus) (UniProt P15823+P23944+P43140); assay: Inhibition of rat alpha1 adrenergic receptor at 0.1 uM

Row | SMILES | concentration at 2 h [2] | Activity (Rattus norvegicus [3]) | concentration at 2 h [4] | Kp at 2 h [5] | IC50 [6] | Emax [7] | concentration at 4 h [8] | Kp at 4 h [9] | IC50 [10] | concentration at 4 h [11] | Kp at 8 h [12] | inhibition [13] | inhibition in vivo at 0.01 mg/kg (Rattus norvegicus [14]) | EC50 [15] | concentration at 8 h [16] | Activity (Rattus norvegicus [17]) | concentration at 8 h [18] | deltaT (Rattus norvegicus [19]) | other results
1 | Cc1[nH]cnc1CN1CCc2c(c3ccccc3n2C)C1=O | – | – | – | – | – | – | – | – | – | – | – | – | – | – | – | – | – | – | inhibition (Rattus norvegicus [1]): Active
2 | CC(=O)N1CCc2c(sc3nc(SCCCN4CCN(c5ccc6ccccc6n5)CC4)n(N)c(=O)c23)C1 | 18.7 nM | Active | 56 nM | 0.332 | 77.6 nM | 84.8% | 12.9 nM | 0.357 | 2.5 nM | 36.1 nM | 0.338 | 97.6% | 77% | 2.5 nM | 8.98 nM | Active | 2.96 nM | -0.1 °C | inhibition [20]: 79.9%
3 | O=C1[C@@H]2[C@H]3CC[C@H](C3)[C@@H]2C(=O)N1CCCCN1CCN(c2ncccn2)CC1 | – | – | – | – | – | – | – | – | – | – | – | – | – | – | – | – | – | – | inhibition (Rattus norvegicus [21]): inactive
4 | Nn1c(CCCCN2CCN(c3ccc4ccccc4n3)CC2)nc2ccccc2c1=O | 685 nM | Active | 97.4 nM | 7.11 | 45.7 nM | 94.7% | 367 nM | 6.59 | < 10 nM | 55.5 nM | 7.65 | 90.1% | 21.9% | 30.7 nM | 28.3 nM | Active | 204 nM | -1.9 °C | inhibition [22]: 78%; inhibition [23]: 63%
